Source: PubChem BioAssay
The list is not random: actives were taken first. Their share in the collection is about 0.66%.
Ec RNAP inh: E. coli RNAP inhibitors, biochemical. DNA-directed RNA polymerase subunit beta (Escherichia coli (strain K12)), P0A8V2. E. coli RNA polymerase, fluorescence transcription assay. inhibition, %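 (tested at 10 µM)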. 0.2% of 62,000 active; in the data active = inhibition above about 20%;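 note: 0% = enzyme without compound and 100% = no enzyme blank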
BAP1 inh: inhibitors of BAP1 deubiquitinase, primary screen, biochemical, Ub-AMC fluorescence, kinetic; Ubiquitin carboxyl-terminal hydrolase BAP1 (Homo sapiens), Q92560; recombinant BAP1, Ub-AMC hydrolysis fluorescence kinetic; hits give low values; calls only at 20 µM; 0.48% of 72,000 active; AID 436, 2006;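 active = activity remaining at or below 50% of control, provided the compound also passes the data quality filters; inactive = the rest, including low values that fail the filters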;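 note: 100% = DMSO wells rate and 0% = substrate alone blank rate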
Target sequence (Q92560 whole entry, looked up): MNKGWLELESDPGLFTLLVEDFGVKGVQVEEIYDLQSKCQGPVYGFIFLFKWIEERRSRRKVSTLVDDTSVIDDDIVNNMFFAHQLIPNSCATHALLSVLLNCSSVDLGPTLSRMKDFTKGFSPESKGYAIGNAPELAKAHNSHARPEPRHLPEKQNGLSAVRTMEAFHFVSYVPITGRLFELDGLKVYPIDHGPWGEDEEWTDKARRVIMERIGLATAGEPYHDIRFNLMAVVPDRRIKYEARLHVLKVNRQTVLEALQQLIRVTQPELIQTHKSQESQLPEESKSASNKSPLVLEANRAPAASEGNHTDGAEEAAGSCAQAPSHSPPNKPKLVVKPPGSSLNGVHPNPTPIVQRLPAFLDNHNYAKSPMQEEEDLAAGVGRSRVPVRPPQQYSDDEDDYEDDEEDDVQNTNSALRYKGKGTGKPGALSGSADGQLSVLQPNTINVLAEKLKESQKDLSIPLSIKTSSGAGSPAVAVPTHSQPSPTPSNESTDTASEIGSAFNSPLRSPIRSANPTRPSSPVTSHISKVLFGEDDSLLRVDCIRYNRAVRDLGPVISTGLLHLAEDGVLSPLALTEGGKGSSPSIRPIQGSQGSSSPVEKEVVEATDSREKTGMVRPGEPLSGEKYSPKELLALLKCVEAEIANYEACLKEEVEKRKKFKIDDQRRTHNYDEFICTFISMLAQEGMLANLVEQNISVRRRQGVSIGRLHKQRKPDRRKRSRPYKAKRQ
AP ELISA ortho: alternative complement pathway inhibitors, primary screen, biochemical, ELISA, human serum, orthogonally pooled compounds | LPS-coated ELISA, C3 deposition; tested in compound mixtures | inhibition, % at 5 µM | 0.08% of 62,000 active | AID 1235, 2008;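 active = inhibition above 30% in each of the two pooled mixtures holding the compound, so the lower value exceeds 30%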;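 note: 0% = serum in Mg-EGTA without compound and 100% = EDTA serum blank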
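Test system – human serum alternative complement pathway, C3 deposition on LPS-coated wells · Buffer or medium – diluted human serum in Mg2+-EGTA GVB++ · Compound dosing – 5 µM each compound, pools of ten, 50 µM per pool · Schedule – 1 h serum-compound exposure at 37 °C · Measured by – Anti-C3 ELISA, OD 450 nm · Read-out basis – percent inhibition of C3 deposition onto LPS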
The depositor's hits bear a star; i = inactive; nt = not tested or not shown; + = active, no number.

SMILES	Ec RNAP inh	BAP1 inh	AP ELISA ortho
O=C1c2oc3ccc(F)cc3c(=O)c2C(c2cccc(O)c2)N1CCCN1CCOCC1 (stereo not given)	3	i	15
COC(=O)c1sc2ccccc2c1NC(=O)c1ccc(C)cc1	nt	i	nt
Cc1ccc(N2C(=O)[C@@H]3[C@H](C2=O)C2c4ccccc4C=CN2[C@@H]3C(=O)c2ccco2)cc1 (stereo not given in full)	7	i	-2
O=C(CN1C(=O)NC2(CCCCCCC2)C1=O)N1CCOCC1	4	i	39*
C=CCOc1cccc(C2c3c(oc4ccc(F)cc4c3=O)C(=O)N2CCCN2CCOCC2)c1 (stereo not given)	7	i	34*
NC(=O)c1occ2ccccc12	nt	i	nt
CC1=CC(C)(C)Nc2ccc(C)cc21	5	nt	-5
CCCn1c2c(c(O)c(C(=O)Nc3ccccn3)c1=O)CCCC2	nt	i	nt
N#Cc1c(N=Cc2cc(Br)ccc2O)sc2c1CCC2	nt	i	nt
CCCCn1c(SCC(=O)Nc2nnc(C)s2)nc2c1c(=O)n(C)c(=O)n2C	31*	i	-10
COc1cccc(OC)c1C(=O)Nc1sc2c(c1C#N)CCCCC2	nt	i	nt
COc1ccccc1NC(=O)Cn1cnc2sc(C(=O)NCc3ccco3)c(C)c2c1=O	5	i	-3
Cc1c(NC(=O)c2cc(-c3ccc(CC(C)C)cc3)nc3ccccc23)c(=O)n(-c2ccccc2)n1C	nt	i	nt
CCCCNC(=O)C(C#N)c1nc2ccccc2nc1N1CCN(Cc2ccc3c(c2)OCO3)CC1 (stereo not given)	12	nt	13
CC(C)n1c(SCCCc2ccccc2)nc2c1c(=O)[nH]c(=O)n2C	5	i	33*
Cc1ccc(C(=O)OCCOC(=O)c2ccc(C)cc2)cc1	nt	i	nt
N#C/C(=C(/O)CN1C(=O)c2ccccc2C1=O)c1nc2ccccc2[nH]1	5	i	7
C=CCn1c(COc2ccc(F)cc2)nnc1SCC(=O)NC(=O)NCc1ccco1	10	i	24
O=C(CCCNS(=O)(=O)c1cccc2nsnc12)NCc1ccccc1	-1	i	11
CCC1(C)C2(C#N)C(N)=NC(OC)(OC)C12C#N (stereo not given)	nt	nt	32*
COc1cccc(N2C(=O)C(O)=C(C(C)=O)C2c2ccc(OC)c(OC)c2)c1 (stereo not given)	11	i	-17
CC(C)Cc1nnc(NC(=O)c2cccc(Cl)c2)s1	nt	i	nt
O=C1c2ccc([N+](=O)[O-])cc2C(=O)N1c1ccc([N+](=O)[O-])cc1	nt	i	nt
COc1ccc(OC)c(C2NC(=S)NC(C)=C2C(=O)Nc2ccccc2)c1 (stereo not given)	nt	i	nt
O=C(c1ccc(Br)cc1)N1CCN(c2ccc([N+](=O)[O-])c(NC3CC3)c2)CC1	nt	i	nt
SMILES	Ec RNAP inh	BAP1 inh	AP ELISA ortho
CCCCc1nnc(NC(=O)Cc2ccccc2)s1	nt	i	nt
COCCN1C(=O)C(O)=C(C(C)=O)C1c1ccc(OC)c(OC)c1 (stereo not given)	24*	i	6
CCc1c(C)sc(NC(=O)c2cccs2)c1C(=O)OC(C)C	0	i	0
COc1ccc(OC)c(NC(=O)COc2ccc(S(=O)(=O)NC(C)C)cc2)c1	21*	i	0
CCOC(=O)NC(=O)CSc1nc(C)cc(C(F)(F)F)c1C#N	9	i	33*
Cn1c(=O)[nH]c(=O)c2c1nc(Br)n2CC(O)c1ccccc1 (stereo not given)	10	i	42*
Cc1ccc(Nc2nc(N)nc(CN3CCN(C)CC3)n2)cc1	21*	i	0
O=C(OCC#CCSc1nnc(-c2ccc(Br)cc2)o1)c1ccco1	43*	i	13
O=C(NC1CC2CCC1C2)C1CCN(S(=O)(=O)c2ccc(-c3nn[nH]n3)cc2)CC1 (stereo not given)	-2	i	31*
CC(=O)[C@@H]1[C@@H]2C(=O)N(Cc3ccccc3)C(=O)[C@@H]2C2c3ccccc3C=CN21 (stereo not given in full)	4	i	15
COc1ccc(OC)c(NC(=O)CN2C(=O)c3ccccc3S2(=O)=O)c1	9	i	14
Cc1ccc(C(=O)OC(=Cc2nccn2Cc2ccccc2)c2ccc(C)cc2)cc1	nt	i	nt
Cc1ccc(C2=CSC3=NCCN23)cc1C	nt	i	nt
CCCCC(=O)Nc1ccc(NC(=O)CCCC)nc1	4	i	69*
CCCCCCc1ccc(C(=O)Nc2cc3cc(Cl)ccc3oc2=O)cc1	nt	i	nt
CCOC(=O)C1=C(c2ccccc2)OC(N)=C(C#N)C1c1ccco1 (stereo not given)	10	i	22
CCCN(CCC)CCCNC(=O)c1cc2c(=O)n(C)c3ccccc3c2n1C	50*	i	21
O=c1c(-c2ccc(O)cc2)coc2cc(O)ccc12	nt	+	nt
